Yeast growth inh: growth inhibitors of yeast BB579 in restrictive medium, primary screen, yeast lifespan-shortening project, S. cerevisiae; inhibition, % at 10 µM; OD615, 48 h; AID 804, 2007; 140,000 compounds, 0.51% hits;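 active means inhibition above a set limit, 3 SD over the mean compound inhibition, cut at about 44% in these data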
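Assay system: S. cerevisiae DeaD strain BB579 yeast. Medium: CSMM-D restrictive synthetic medium containing dextrose (glucose). Times: 4 h cell preincubation, 48 h compound exposure, 30 °C humidified. Signal: OD615 turbidity measurement. Benchmarks: positive control amphotericin B 10 µg/mL.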
PostGolgi ctrl: growth inhibition of yeast control strain, primary screen, counter-screen for post-Golgi transport modulator project. efflux-deficient yeast background strain, growth absorbance A615, 16 h. inhibition, % at 10 µM. 98,000 compounds, 5% hits. AID 738, 2007
Yeast life ext: compounds extending yeast replicative lifespan, primary screen, S. cerevisiae, OD615 | 130,000 compounds, 0.68% hits | inhibition of the nicotinamide effect, % at 10 µM | S. cerevisiae growth with nicotinamide; deaD strain in restrictive glucose medium | AID 775, 2007;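 active means inhibition above a set limit, placed 3 SD over the median of all compounds, cut at about 26% in these data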;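 further: 0% = nicotinamide-treated wells and 100% = cells grown without nicotinamide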
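Buffer or medium: CSMM-D glucose medium, restrictive; test system: modified budding yeast, DeaD strain; compound: single dose 10 µM compound, 0.25% DMSO; schedule: culture preincubation 4 h, compound exposure 48 h, both 30 °C; detection: optical density (absorbance) at 615 nm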
PostGolgi yeast: phenotypic screen on post-Golgi transport, primary screen; post-Golgi transport phenotypic cell assay; inhibition, % at 10 µM; 98,000 compounds, 0.9% hits;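 further: yeast cells grown in 1536-well plates; yeast grown about 18 h at 30C before absorbance read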
* hit, by the source's call; nt = no result shown. The entries come from a sample that favours hits as a whole. Unless noted, no stated cut-off is given here; in the data, active means inhibition above about 30%; inactive means the rest.

SMILES	Yeast growth inh	PostGolgi ctrl	Yeast life ext	PostGolgi yeast
CCCCOc1ccc(/C=N/NC(=O)c2csc(C)c2C)cc1	-7.3	35.3*	-11.1	-1.6
CC1(C)Cc2c(C#N)c(N3CCN(C(=O)c4ccccc4)CC3)nc(-c3ccco3)c2CS1	-44.1	35.4*	2.4	13.5
CC1CCCCN1C(=O)Cn1cc(C=O)c2ccccc21 (configuration not stated)	-10.9	nt	0.5	nt
Cc1ccc(-c2c(C#N)c(N)nc3c2CCCCC3)cc1	-11.2	5.7	-3.6	15.0
CC(NC(=O)CCNC(=O)c1ccccc1Cl)C1CC2CCC1C2 (configuration not stated)	-15.4	nt	-0.9	nt
O=C(OCC(=O)N1CCN(C(=O)c2ccco2)CC1)c1cc(-c2cccc(Br)c2)nc2ccccc12	-69.6	72.5*	-10.3	79.6*
Clc1cccc(N/N=C/c2ccc(N3CCOCC3)s2)c1	23.6	nt	-9.5	nt
CS(=O)(=O)N(CC(=O)Nc1ccccc1Sc1ccccc1)c1ccc(F)cc1	-39.2	54.5*	-0.2	-2.0
CC1CC(C)CN(C(=O)c2ccc3c(c2)N(Cc2ccccc2)CCS3)C1 (configuration not stated)	4.4	74.8*	4.7	87.5*
CCCN1CCN(CCCNC(=O)Cn2nc(-c3ccccc3)ccc2=O)CC1	-9.9	-1.0	-3.4	-1.9
Cc1cc([N+](=O)[O-])ccc1NC(=S)NC(=O)C(c1ccccc1)c1ccccc1	-15.4	45.8*	-10.0	7.4
COc1cc(CNC(=O)c2cccc(COc3ccc(Cl)cc3)c2)cc(OC)c1	-24.1	nt	-1.8	nt
O=C(CSc1nc2ccccc2o1)Nc1cc(C(F)(F)F)ccc1N1CCOCC1	-29.9	33.8*	-12.5	-6.8
CSCCC(NC(=O)c1ccc(C)o1)C(=O)O (configuration not stated)	6.9	-1.9	-3.9	5.8
Cn1c(NC(=O)c2cccs2)cc(=O)n(C)c1=O	8.4	2.8	0.5	-15.3
Cc1c(C(=O)OCC(C)C)[nH]c2c1C(=O)CC(c1cccs1)C2 (configuration not stated)	-6.3	14.3	-8.7	3.7
O=C(NC(C(=O)c1ccccc1)N1CCCCC1)c1ccccc1 (configuration not stated)	-9.9	-3.7	0.8	38.4*
Nn1c(CN2CCCCC2)nc2ccccc2c1=O	-69.3	30.8*	-4.1	-2.0
COC(=O)CSc1nnc(CNc2ccc(Cl)cc2)n1-c1ccccc1	-18.2	64.9*	-3.3	62.6*
CSc1nc(C)cc(SCC(=O)N/N=C/c2ccccc2)n1	-45.7	nt	3.5	nt
CCC(C(=O)Nc1cc(C)nn1-c1nc(C)cc(C)n1)c1ccccc1 (configuration not stated)	-16.8	48.0*	5.5	17.1
CCC1SC2=NC(C)=C(C(=O)OC)C(c3ccc(C)cc3)N2C1=O (configuration not stated)	-40.6	42.4*	-6.2	-13.1
CCOC(=O)c1ccc(NC(=O)NC(C)C2CCCO2)cc1 (configuration not stated)	-8.2	-4.0	-16.8	-2.3
Cc1cc(C)c(Cc2c(C)nc3c(C(=O)NCc4ccco4)cnn3c2C)c(C)c1	-33.5	43.5*	16.4	11.7
Fc1cccc(-c2cc3nc4c(c(N5CCOCC5)n3n2)CCCC4)c1	14.3	70.3*	-23.7	15.5
SMILES	Yeast growth inh	PostGolgi ctrl	Yeast life ext	PostGolgi yeast
Cc1nn(-c2ccc(F)cc2)c(Cl)c1/C=C1\C(=O)Nc2ccccc21	-30.6	nt	-0.7	nt
Cc1cccc(C)c1OCCCCc1c(C)n[nH]c1C	5.2	19.6	-23.6	-3.0
Cc1ccc(/C=C2\C(=O)Nc3ccccc32)o1	60.3*	nt	-6.7	nt
COc1ccc(C(=O)ON=C2CCN(c3ccc([N+](=O)[O-])cc3)CC2)cc1	-38.0	35.8*	-18.1	5.5
CCOC(=O)N1CCC2(CC1)C(C#N)=C(N)Oc1c2sc2nc(C)cc(C)c12	-51.3	55.1*	30.5	10.1
COc1nc(-c2ccccc2)cc(-c2ccc(OC)c(OC)c2)n1	-58.3	38.0*	-27.5	6.9
COc1ccc(C(c2nnnn2Cc2ccc(F)cc2)N2CCN(c3ccc(OC)cc3)CC2)cc1 (configuration not stated)	-77.6	28.9	-5.9	2.9
CC(Oc1ccc2ccc(=O)oc2c1)C(=O)c1ccccc1 (configuration not stated)	-16.1	nt	-6.7	nt
CC(=O)OCCNc1cc(N2CCN(C)CC2)c2noc3c2c1C(=O)c1ccccc1-3	-44.4	18.6	1.2	0.6
Cc1ccc(-c2cc(C(=O)NCCN3CCOCC3)no2)cc1	-28.3	30.4*	-9.9	-5.2
Cc1cc(C)n2nc(SCc3nnc(SCc4ccccc4)s3)nc2n1	-27.4	38.6*	-0.2	5.9

Source: PubChem BioAssay (SRMLSC)
